Data reported in ChEMBL document CHEMBL1122502, “9-acridinyl and 2-methoxy-6-chloro-9-acridinyl derivatives of aliphatic di-, tri-, and tetraamines. Chemistry, cytostatic activity, and schistosomicidal activity” (1983).

Key:
Format in all cases: functional, Mus musculus
[1] = In vitro for cytostatic activity against Cloudman melanoma S91 cells at 1.0 uM concentration.
How it was run: (§1)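 Cloudman melanoma S91 cells (doubling time 36 h), 0.1×10^6 per flask, pre-grown 72 h at 37 °C in Ham's F10 with 15% horse serum, 2.5% fetal bovine serum, 8 mM glutamine, penicillin and streptomycin. Medium then replaced with compound at final 0.1, 0.5 or 1.0 μM, with 0.1% DMSO in test and control. After 72 h more, cells trypsinized and counted. Triplicate cultures; cell number given as % of control.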

[2] = Compound was tested in vitro for cytostatic activity against Cloudman melanoma S91 cells at 0.1 uM concentration; how it was run: as §1
[3] = Compound was tested in vitro for cytostatic activity against Cloudman melanoma S91 cells at 0.5 uM concentration; how it was run: as §1

Which “Cell number (% of control)” value [1] does the source give for `COc1ccc2nc3cc(Cl)ccc3c(NCCCN3CCN(CCCNc4c5ccc(Cl)cc5nc5ccc(OC)cc45)CC3)c2c1.Cl` here?
Its value is 43%.

Which “Cell number (% of control)” value [2] does the source give for `Cl.c1ccc2c(NCCCN3CCN(CCCNc4c5ccccc5nc5ccccc45)CC3)c3ccccc3nc2c1` here?
Its value is 24%.

And the “Cell number (% of control)” value [1]?
The value was 2%.

Which “Cell number (% of control)” value [2] does the source give for `COc1ccc2nc3cc(Cl)ccc3c(NCCCNCCCNc3c4ccccc4nc4ccccc34)c2c1.Cl` here?
Its value is 66%.

What about the “Cell number (% of control)” value [1] of the same molecule?
The value was 3%.

For `COc1ccc2nc3cc(Cl)ccc3c(NCCCCCCNc3c4ccc(Cl)cc4nc4ccc(OC)cc34)c2c1.Cl.Cl.Cl.Cl`, which “Cell number (% of control)” value [1] is on record?
Its value is 83%.

Which “Cell number (% of control)” value [2] does the source give for `Cl.NCCCN1CCN(CCCNc2c3ccccc3nc3ccccc23)CC1` here?
The value was 39%.

What about the “Cell number (% of control)” value [1] of the same molecule?
Its value is 3%.

Which “Cell number (% of control)” value [1] does the source give for `COc1ccc2nc3cc(Cl)ccc3c(NCCCCCCNc3c4ccccc4nc4ccccc34)c2c1.Cl.Cl.Cl` here?
Its value is 49%.

Which results are given for `CCNCCCCCCNc1c2ccccc2nc2ccccc12.Cl.Cl`?
Cell number (% of control) [2]: 102%; Cell number (% of control) [1]: 7%

With `COc1ccc2nc3cc(Cl)ccc3c(NCCCN3CCN(CCCNc4c5ccccc5nc5ccccc45)CC3)c2c1.Cl` as the molecule, how does the “Cell number (% of control)” value [2] read?
Its value is 50%.

And the “Cell number (% of control)” value [1]?
Its value is 20%.

Which “Cell number (% of control)” value [2] does the source give for `Cl.c1ccc2c(NCCCNCCCNc3c4ccccc4nc4ccccc34)c3ccccc3nc2c1` here?
The value was 103%.

What about the “Cell number (% of control)” value [1] of the same molecule?
Its value is 31%.

With `Cl.Cl.c1ccc2c(NCCCCCCNc3c4ccccc4nc4ccccc34)c3ccccc3nc2c1` as the molecule, how does the “Cell number (% of control)” value [1] read?
Its value is 39%.

Which “Cell number (% of control)” value [1] does the source give for `COc1ccc2nc3cc(Cl)ccc3c(NCCCCCCCCNc3c4ccccc4nc4ccccc34)c2c1.Cl.Cl.Cl` here?
The value was 44%.

With `COc1ccc2nc3cc(Cl)ccc3c(NCCCNCCCNc3c4ccc(Cl)cc4nc4ccc(OC)cc34)c2c1.Cl` as the molecule, how does the Control [3] read?
The Control was 16%.

And the “Cell number (% of control)” value [2]?
The value was 85%.

And the “Cell number (% of control)” value [1]?
Its value is 0%.

With `Cl.Cl.NCCCCCCNc1c2ccccc2nc2ccccc12` as the molecule, how does the “Cell number (% of control)” value [1] read?
Its value is 95%.

With `COc1ccc2nc3cc(Cl)ccc3c(NCCCCCCN)c2c1.Cl.Cl.Cl` as the molecule, how does the “Cell number (% of control)” value [2] read?
The value was 105%.

What about the “Cell number (% of control)” value [1] of the same molecule?
The value was 105%.

Which “Cell number (% of control)” value [1] does the source give for `COc1ccc2nc3cc(Cl)ccc3c(NCCCN3CCN(CCCN)CC3)c2c1.Cl` here?
The value was 78%.

With `COc1ccc2nc3cc(Cl)ccc3c(NCCCCCCCCN)c2c1.Cl.Cl.Cl` as the molecule, how does the “Cell number (% of control)” value [1] read?
Its value is 86%.

With `COc1ccc2nc3cc(Cl)ccc3c(NCCCNCCCN)c2c1.Cl` as the molecule, how does the “Cell number (% of control)” value [1] read?
The value was 28%.

For `Cl.Cl.c1ccc2c(NCCN3CCNCC3)c3ccccc3nc2c1`, which “Cell number (% of control)” value [1] is on record?
The value was 30%.
